Each compound was assayed against T1, OR2A7 (Homo sapiens) (UniProt Q96R45). Conditions: stereoisomer not certain.
T1 sequence (whole entry): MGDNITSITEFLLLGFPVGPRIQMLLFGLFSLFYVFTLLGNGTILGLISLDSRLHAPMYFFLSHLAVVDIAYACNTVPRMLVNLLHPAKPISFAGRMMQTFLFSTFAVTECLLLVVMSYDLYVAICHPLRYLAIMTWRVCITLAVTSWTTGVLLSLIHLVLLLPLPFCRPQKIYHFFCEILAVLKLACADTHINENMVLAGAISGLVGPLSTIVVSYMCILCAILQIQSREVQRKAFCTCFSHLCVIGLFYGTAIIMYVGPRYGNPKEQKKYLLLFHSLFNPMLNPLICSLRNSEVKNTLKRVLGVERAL
Procedure, shortened: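 Whether a receptor–molecule pair is responsive (active) rests on the original authors' judgment that its measured signal was statistically different from baseline. Pairs without that judgment are non-responsive (inactive). Sources used varied assay methods, commonly transient luciferase assays in mammalian cell lines.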
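Also: active if original authors judged signal statistically different from baseline.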

Row | Structure (SMILES) | odorant receptor agonist call
1 | CC(C)=CCCC(C)=CCCC(C)=CCO | inactive
2 | CC(C=O)Cc1ccc(C(C)(C)C)cc1 (centres undefined) | active
3 | CCCCCCCCCCCCCCCCCC(=O)[O-].[H+] | active
4 | Cc1cccc(C)c1C | inactive
5 | CCCCCCCCCCCCCCCCCC(=O)OCC | inactive
6 | CCCCCCCCCCCCCCCC(=O)OCC | inactive
7 | C=C(C)C1CC=C(C)CC1 (centres undefined) | inactive
8 | CCC(C)CO (centres undefined) | inactive
9 | CCCCCCCCCCCCCCC(=O)O | inactive
10 | CCCC(=O)CC | inactive
11 | CCCCCCCC(=O)OC | inactive
12 | CCCCCCCC(=O)OCC | inactive
13 | CCCCOCC(C)O (centres undefined) | inactive
14 | CC(=O)O | inactive
15 | CCCCCCCCCCCCCCCCCC(=O)OC | inactive
16 | C=C1CCC2CC1C2(C)C (centres undefined) | active
17 | CCCCCCCCCC(=O)OC | inactive
18 | COc1ccc2[nH]cc(CCNC(C)=O)c2c1 | inactive
19 | CCC(O)CC | inactive
20 | CCC(=O)O | inactive
21 | CCCCCCCCO | inactive
22 | CC1=CCC2CC1C2(C)C (centres undefined) | active
23 | Cc1cnc(C)cn1 | inactive
24 | CCCCCCCCCCCCCC(=O)O | inactive
25 | Cc1ccc(C(C)C)cc1 | inactive
26 | CCCCCCCC(=O)[O-].[H+] | active
27 | CC(C)(C)c1ccccc1 | active
28 | CCCCCCCCCCCC(=O)OC | inactive
29 | CC(C)=CCCC(C)=CCO | inactive
